The test system of one series is HeLa cells. The experiment in a line: Resazurin cell viability assay, HeLa. In kind it is cell-based, human. The gist of the method: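 HeLa cells are kept in DMEM with 5% FCS, penicillin/streptomycin, at 37 °C and 5% CO2. Cells are seeded in triplicate at 4 × 10^3 per well one day ahead, then exposed 48 h to increasing concentrations diluted in medium from 10 mg mL−1 DMSO stocks. Medium is then replaced with resazurin (0.2 mg mL−1 final) for 4 h at 37 °C, and resorufin fluorescence is read at ex 540/em 590 nm.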
For orientation: The colour change of resazurin is a common sign of viable cells or microbes.

The subject of series [1] is B. subtilis 1981 GFP-MinD. Nature of the series: GFP-MinD delocalization assay. The following applies: 8 μg mL^–1 (2× MIC), nisin 0.75 μg mL^–1; 15 minutes. It is filed as cell-based, Bacillus subtilis.
In series [2] the test system is B. subtilis 168. The experiment in a line: BacLight membrane disruption assay. In kind it is cell-based, Bacillus subtilis. To be noted: 8 μg mL^–1 (2× MIC), nisin 0.75 μg mL^–1; 15 minutes. The gist of the method: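 B. subtilis 168 is grown in Belitzky minimal medium to early log phase and exposed for 15 min; untreated aliquot serves as control. Cells are stained 15 min with a 1:1 SYTO 9/propidium iodide mix (1 μL per mL cells), washed twice in 100 mM Tris/1 mM EDTA pH 7.5, then examined by fluorescence microscopy. Red or orange cells in the overlay indicate permeabilized membranes.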

Series [3] concerns B. subtilis 168. Nature of the series: Cell wall integrity assay. In kind it is cell-based, Bacillus subtilis. The following applies: 8 μg mL^–1 (2× MIC), nisin 0.75 μg mL^–1; 15 minutes.

Take `N.N.[Cl][Pt][Cl]` [Cisplatin]: in the series with HeLa cells (48 h), the “IC50 HeLa” value is given as 3.5 ± 0.9 μg mL^–1. For the same molecule, the IC50 (in general, the concentration at which inhibition is half-maximal) in the series on HeLa cells (read-out: IC50 HeLa, 48 h) turned out to be 11.5 ± 2.9 µM.

Regarding “nisin (ITSISLCTPGCKTGALMGCNMKTATCHCSIHVSK; not fully specified; Lantibiotic nisin-A; UniProt P13068 24-57, looked up)”, in series [1], the “GFP-MinD localization (membrane depolarization)” value was “MinD delocalization”. The “membrane permeabilization, BacLight staining” value with B. subtilis 168 [2] was “red fluorescencing cells”. Further, the “cell wall integrity after acetic acid/methanol fixation” value in the series on B. subtilis 168 [3] is “membrane extrusions”.

The values are drawn from publication PMC5433042 (Chemical Science, 2014).
